# Where a SMILES comes first, the peptide text is derived from it. [ ]: non-standard residue; d: D form. The star is where a group is joined. βGlc = OC[C@H]1O[C@@H](*)[C@H](O)[C@@H](O)[C@@H]1O; NMeY = CN[C@@H](Cc1ccc(O)cc1)C(=O)O; NMeF = CN[C@@H](Cc1ccccc1)C(=O)O; 2Abz = Nc1ccccc1C(=O)O
# What was measured:
# MCF7 = assay: Cytotoxicity against human MCF7 cells after 48 hrs by MTT assay; assay type: functional; conditions: MCF7, 48 h
# Summary of the method: (§1)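 MTT assay: 10^4 cells per well, attached overnight. Cells exposed for 4 h at 37 °C, 5% CO2, to compound serially diluted in medium from a 10 mg/mL DMSO stock, vehicle 0.2% DMSO. Medium then replaced with fresh DMEM and growth continued 48 h. MTT 0.5 mg/mL added for 3 h in the dark, formazan dissolved in DMSO, absorbance read at 540 nm. GI50 derived.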
# HeLa = assay: Cytotoxicity against human HeLa cells after 48 hrs by MTT assay; assay type: functional; summary of the method: as §1
SMILES,GI50 (MCF7),GI50 (HeLa)
CC(C)C[C@@H]1NC(=O)[C@H](Cc2ccccc2)N(C)C(=O)[C@H](C)NC(=O)c2ccccc2NC(=O)[C@H](Cc2ccc(O[C@@H]3O[C@H](CO)[C@@H](O)[C@H](O)[C@H]3O)cc2)N(C)C1=O [Cycloaspeptide F] (cyclo([2Abz]A[NMeF]L[NMeY](βGlc))),18.7 µM,49.8 µM
CC(C)C[C@@H]1NC(=O)[C@H](Cc2ccccc2)NC(=O)[C@H](C)NC(=O)c2ccccc2NC(=O)[C@H](Cc2ccc(O)cc2)N(C)C1=O [cycloaspeptide C] (cyclo([2Abz]AFL[NMeY])),31.9 µM,> 63.4 µM
CC(C)C[C@@H]1NC(=O)[C@H](Cc2ccc(O)cc2)N(C)C(=O)[C@H](C)NC(=O)c2ccccc2NC(=O)[C@H](Cc2ccc(O)cc2)N(C)C1=O [Cycloaspeptide G] (cyclo([2Abz]A[NMeY]L[NMeY])),15.2 µM,30.4 µM
CC(C)C[C@@H]1NC(=O)[C@H](Cc2ccccc2)N(C)C(=O)[C@H](C)NC(=O)c2ccccc2NC(=O)[C@H](Cc2ccc(O)cc2)N(C)C1=O [CYCLOASPEPTIDE A] (cyclo([2Abz]A[NMeF]L[NMeY])),23.4 µM,31.2 µM
CS[C@]1(CO)C(=O)N(C)[C@](Cc2ccccc2)(SC)C(=O)N1C [BISDETHIODI(METHYLTHIO)HYALODENDRIN],113 µM,> 113 µM
O=c1[nH]cc(F)c(=O)[nH]1 [FLUOROURACIL],15 µM,10 µM
